The text below walks through data of ChEMBL document CHEMBL1155083, “Piperazine sulfonamides as potent, selective, and orally available 11beta-hydroxysteroid dehydrogenase type 1 inhibitors with efficacy in the rat cortisone-induced hyperinsulinemia model” (J Med Chem, 2008).

SMILES strings stand for the structures. Activity calls are given as the source filed them. A value given as a limit tells only on which side of the number the result lay.

Data set [1] has as its target T1, 11-beta-hydroxysteroid dehydrogenase 1 (Mus musculus, UniProt P50172). Put plainly: Inhibition of mouse 11betaHSD1 expressed in CHO cells by cell based assay.
Data set [2] concerns the target 11-beta-hydroxysteroid dehydrogenase 1 (Homo sapiens, UniProt P28845). The data set can be described thus: Inhibition of human 11betaHSD1 expressed in CHO cells by cell based assay.
Data set [3] has as its target T2, 11-beta-hydroxysteroid dehydrogenase type 2 (Homo sapiens) (UniProt P80365).
T2 sequence (whole entry): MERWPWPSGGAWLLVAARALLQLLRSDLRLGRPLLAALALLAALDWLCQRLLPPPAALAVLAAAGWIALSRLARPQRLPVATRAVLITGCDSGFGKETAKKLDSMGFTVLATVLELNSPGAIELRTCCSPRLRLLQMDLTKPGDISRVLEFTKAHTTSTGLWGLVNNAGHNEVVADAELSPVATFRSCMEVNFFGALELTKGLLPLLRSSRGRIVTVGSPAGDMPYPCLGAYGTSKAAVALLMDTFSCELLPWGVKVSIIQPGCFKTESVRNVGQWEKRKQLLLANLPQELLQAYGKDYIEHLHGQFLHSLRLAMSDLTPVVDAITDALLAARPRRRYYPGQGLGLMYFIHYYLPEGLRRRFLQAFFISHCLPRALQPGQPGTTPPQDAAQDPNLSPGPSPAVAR
The data set can be described thus: Inhibition of 11betaHSD2 at 100 uM by cell based assay.

The target of data set [4] is T1, 11-beta-hydroxysteroid dehydrogenase 1. The data set can be described thus: Inhibition of C57BL/6 mouse 11betaHSD1 in presence of human serum.
A short description of data set [5]: Clearance in mouse at 2 mg/kg, iv. Also noted: dose 2 mg/kg, route intravenous. Format: ADME, organism-based. Particulars: in vivo.
A short description of data set [6]: Metabolic stability assessed as half life in mouse liver microsomes.
Data set [7] is described as follows: Oral bioavailability in mouse at 30 mg/kg. To be noted: in vivo. Format: ADME, organism-based.
Data set [8] deals with Mus musculus. The data set can be described thus: Ex vivo inhibition of 11betaHSD1 in C57BL/6 mouse assessed as conversion of [3H]cortisone to [3H]cortisole in liver at 30 mg/kg, po. The format is functional. Particulars: C57BL/6, Liver. In short, it runs like this:
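Mice dosed orally; sacrificed 5 h after dosing. Liver samples taken and 11β-HSD1 conversion of cortisone to cortisol measured; percent inhibition reported.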

Data set [9] is described as follows: Metabolic stability assessed as half life in human liver microsomes. On the technique in general: Liver microsomes are a subcellular fraction often used to study metabolism.

T1 sequence (P50172 whole entry): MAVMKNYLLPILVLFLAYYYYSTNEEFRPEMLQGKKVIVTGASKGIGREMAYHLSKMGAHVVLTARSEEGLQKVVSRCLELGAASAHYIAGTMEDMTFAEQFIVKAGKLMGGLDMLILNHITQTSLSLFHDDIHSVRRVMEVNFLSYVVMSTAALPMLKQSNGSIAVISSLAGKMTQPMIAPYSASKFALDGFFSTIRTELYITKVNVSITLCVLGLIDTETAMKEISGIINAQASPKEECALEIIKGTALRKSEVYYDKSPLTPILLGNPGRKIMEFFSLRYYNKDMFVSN
11-beta-hydroxysteroid dehydrogenase 1 (Homo sapiens, UniProt P28845), sequence (P28845 whole entry): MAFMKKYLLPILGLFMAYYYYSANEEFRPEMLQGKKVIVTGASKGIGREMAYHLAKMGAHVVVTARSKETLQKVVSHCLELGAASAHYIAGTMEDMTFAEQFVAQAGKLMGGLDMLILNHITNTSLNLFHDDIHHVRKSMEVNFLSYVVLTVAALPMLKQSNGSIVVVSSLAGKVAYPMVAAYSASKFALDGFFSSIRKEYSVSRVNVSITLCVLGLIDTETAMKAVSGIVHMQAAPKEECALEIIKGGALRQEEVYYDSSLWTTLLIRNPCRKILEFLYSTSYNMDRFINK

Broadly, the IC50 is the midpoint of a concentration-inhibition curve. In the case of `C[C@@H]1CN(c2ccc(F)cc2C(F)(F)F)CCN1S(=O)(=O)c1cccc(-n2ccnc2)c1`, the results for the 50% inhibitory concentration (IC50) in [1], in data set [2] and in [4] were 0.011 µM, 0.074 µM and 0.073 µM, respectively. Moreover, the result in [3] was inactive.
With `C[C@@H]1CN(c2ccc(F)cc2C(F)(F)F)CCN1S(=O)(=O)c1cccc(N2CCCC2)c1`, the IC50 in data set [1] stood at 0.016 µM; in data set [2], 0.061 µM; in data set [4] it was 0.056 µM. Besides, the result in data set [3] was inactive.
For the molecule `C[C@@H]1CN(c2ccc(F)cc2C(F)(F)F)CCN1S(=O)(=O)c1cccc(N2CCCC2C(=O)O)c1` (some centres not stated), the IC50 in [1] stood at 0.027 µM; in [2], 0.069 µM; in [4], 0.032 µM. Besides, in data set [3], the result was inactive.
For orientation: clearance means a measure of how efficiently the substance is removed, as volume per time. Low readings indicate a low capacity for elimination, high ones a high capacity for elimination. In general, half-life refers to the time needed for the level to fall by half in the phase considered. What is called bioavailability is the share of a dose that reaches the circulation, judged against a reference dose that is usually intravenous. A high value points to good availability. For orientation: inhibition in vivo means the percentage by which the read-out fell short of the control. Turning to `C[C@@H]1CN(c2ccc(F)cc2C(F)(F)F)CCN1S(=O)(=O)c1cccc(N2CCC(C(=O)O)C2)c1` (some centres not stated), the clearance in data set [5] turned out to be 55 mL/min/kg. For the same molecule, the half-life in data set [6] was over 30 min. Also, the bioavailability in data set [7] stood at 100%. Further, the IC50 in data set [1] came out at 0.01 µM; in [2] it was 0.16 µM; in [4], 0.09 µM. The outcome in data set [3] was inactive. The inhibition in vivo at 30 mg/kg in data set [8] was found to be 36%.
`CCN1CCN(c2cccc(S(=O)(=O)N3CCN(c4ccc(F)cc4C(F)(F)F)C[C@H]3C)c2)CC1`: the 50% inhibitory concentration (IC50) in [1] amounted to 0.029 µM; in [2], 0.03 µM; in [4] it was 0.045 µM. In data set [3], the result was inactive.
The matching figures for `COC(=O)C1CCN(c2cccc(S(=O)(=O)N3CCN(c4ccc(F)cc4C(F)(F)F)C[C@H]3C)c2)C1` (some centres not stated): 0.01 µM, 0.011 µM, 0.055 µM and “inactive”.
Regarding `O=C1CN(c2ncccc2C(F)(F)F)CCN1S(=O)(=O)c1ccc(Cl)c(Cl)c1`, the half-life in data set [9] turned out to be 2 min; in data set [6], 6 min. Besides, the IC50 in [1] was over 10 µM; in data set [2] it was 0.5 µM. Further, the outcome in [3] was inactive.
`C[C@@H]1CN(c2ccc(F)cc2C(F)(F)F)CCN1S(=O)(=O)c1cccc(N2CCNCC2)c1`: the IC50 in [1] is 0.16 µM; in data set [2], over 10 µM; in data set [4] it was 0.19 µM. Besides, the outcome in [3] was inactive.
With `C[C@@H]1CN(c2ccc(F)cc2C(F)(F)F)CCN1S(=O)(=O)c1cccc(N2CC[C@H](O)C2)c1`, the IC50 in data set [1] turned out to be 0.02 µM; in data set [2] it was 0.028 µM; in data set [4] it was 0.041 µM. Besides, the result in data set [3] was inactive.
Take `COC(=O)N1CCN(c2cccc(S(=O)(=O)N3CCN(c4ccc(F)cc4C(F)(F)F)C[C@H]3C)c2)CC1`: the IC50 in [1] came out at 0.011 µM; in data set [2], 0.33 µM; in data set [4], 0.22 µM. Besides, the result in data set [3] was inactive.
On to `O=C1CN(S(=O)(=O)c2ccc(Cl)c(Cl)c2)CCN1c1ncccc1C(F)(F)F`, for which the half-life in data set [9] and in data set [6] was 30 min each time. The IC50 is over 10 µM in data set [1] and 9.9 µM in [2]. In data set [3], the result was inactive.
Consider `C[C@@H]1CN(c2ncccc2Cl)[C@@H](C)CN1S(=O)(=O)c1ccc(Cl)c(Cl)c1` (relative stereo), for which the results for the half-life in data set [9] and in data set [6] were 3 min and 2 min, respectively. The IC50 turned out to be 4.7 µM in [1] and 1.6 µM in data set [2]. Moreover, in data set [3], the result was inactive.
Regarding `C[C@@H]1CN(c2ccc(F)cc2C(F)(F)F)CCN1S(=O)(=O)c1cccc(N2CC[C@@H](O)C2)c1`, the half-maximal inhibitory concentration (IC50) in data set [1] was determined as 0.012 µM; in data set [2] it was 0.01 µM; in data set [4], 0.013 µM. In addition, the outcome in data set [3] was inactive.
Take `CCNC(=O)N1CCN(c2cccc(S(=O)(=O)N3CCN(c4ccc(F)cc4C(F)(F)F)C[C@H]3C)c2)CC1`: the values for the half-inhibitory concentration (IC50) in data set [1], in data set [2] and in data set [4] were 0.012 µM, 0.37 µM and 0.22 µM, respectively. Moreover, the result in data set [3] was inactive.
In the case of `CC(C)N1CCN(c2cccc(S(=O)(=O)N3CCN(c4ccc(F)cc4C(F)(F)F)C[C@H]3C)c2)CC1`, the IC50 in data set [1] was determined as 0.15 µM; in data set [2], 0.49 µM; in data set [4] it was 0.25 µM. Further, in data set [3], the outcome was inactive.
Consider `C[C@@H]1CN(c2ccccc2C(F)(F)F)CCN1S(=O)(=O)c1ccc(Cl)c(Cl)c1`, for which the half-life in data set [9] was found to be 5 min; in data set [6], 3 min. Also, the IC50 in [1] and in [2] was 0.01 µM each time. Besides, in [3], the outcome was inactive.
On to `O=S(=O)(c1ccc(Cl)c(Cl)c1)N1CCN(c2ccccc2C(F)(F)F)CC1`, for which the half-life in [9] stood at 4 min; in [6], 3 min. Moreover, the half-maximal inhibitory concentration (IC50) in data set [1] stood at 0.42 µM; in data set [2], 0.052 µM. In addition, the result in [3] was inactive.
With `C[C@@H]1CN(c2ccc(F)cc2C(F)(F)F)CCN1S(=O)(=O)c1cccc(N2CCC(C(N)=O)C2)c1` (some centres not stated), the 50% inhibitory concentration (IC50) in data set [1] is 0.011 µM; in [2], 0.032 µM; in data set [4] it was 0.014 µM. The outcome in data set [3] was inactive.
In the same order, the values of `C[C@@H]1CN(c2ccc(F)cc2C(F)(F)F)CCN1S(=O)(=O)c1cccc(-n2cnnc2)c1` are 0.23 µM, 0.12 µM, 0.12 µM and “inactive”.
For `C[C@@H]1CN(c2ccc(F)cc2C(F)(F)F)CCN1S(=O)(=O)c1cccc(-n2cccn2)c1`, the IC50 is 0.012 µM in data set [1], 0.013 µM in data set [2] and 0.1 µM in data set [4]. For the same molecule, the result in data set [3] was inactive.
`C[C@@H]1CN(c2ccc(F)cc2C(F)(F)F)CCN1S(=O)(=O)c1cccc(N2CCOCC2)c1`: the IC50 turned out to be 0.011 µM in data set [1], 0.013 µM in data set [2] and 0.056 µM in data set [4]. In addition, the outcome in data set [3] was inactive.
Regarding `O=S(=O)(c1ccc(Cl)c(Cl)c1)N1CCN(c2ccc(F)cc2C(F)(F)F)CC1`, the half-life in data set [9] was 12 min; in data set [6], 8 min. Further, the IC50 came to 0.25 µM in [1] and 0.068 µM in data set [2]. In data set [3], the result was inactive.
Turning to `C[C@@H]1CN(c2ncccc2Cl)C[C@H](C)N1S(=O)(=O)c1ccc(Cl)c(Cl)c1`, the half-life in data set [9] worked out at 6 min; in data set [6] it was 3 min. In addition, the IC50 in data set [1] was 6.9 µM; in [2], 1.3 µM. For the same molecule, in data set [3], the result was inactive.
As to `C[C@@H]1CN(c2ccc(F)cc2C(F)(F)F)CCN1S(=O)(=O)c1cccc(N2CCCCC2)c1`, the figures for the IC50 in [1], in data set [2] and in data set [4] were 0.01 µM, 0.015 µM and 0.067 µM, respectively. The result in [3] was inactive.
Consider `O=S(=O)(c1ccc(Cl)c(Cl)c1)N1CCN(c2ncccc2C(F)(F)F)CC1`, for which the half-life in data set [9] and in [6] was 5 min each time. Also, the values for the IC50 in [1] and in [2] were 0.19 µM and 0.061 µM, respectively. The result in data set [3] was inactive.
